In the EternaBench riboswitch data:

System: MS2 coat protein
Assay: apparent Kd, MS2 coat protein; higher = weaker binding; RNA-MaP array; FMN 200 µM where present
Outline: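 Stalled E. coli RNA polymerase produced the designs on Illumina sequencing-chip clusters. SNAP-549-labelled MS2 coat protein was added from 0.7 or 1.5 nM, doubling to 3 µM, without and then with constant ligand, in 100 mM Tris-HCl pH 7.5, 80 mM KCl, 4 mM MgCl2, BSA, DTT, yeast tRNA and Tween-20. The apparent Kd is the median of filtered per-cluster fits of green signal normalised to red-channel RNA signal and control-cluster median Fmax.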

[1] = designed as: OFF switch for flavin mononucleotide, no ligand
[2] = ligand present: flavin mononucleotide, designed as: OFF switch for flavin mononucleotide
[3] = designed as: ON switch for flavin mononucleotide, no ligand
[4] = ligand present: flavin mononucleotide, designed as: ON switch for flavin mononucleotide

Sequence	apparent Kd [1] [nM]	apparent Kd [2] [nM]	apparent Kd [3] [nM]	apparent Kd [4] [nM]
AUGAGGUCAGGAUAUGCAUGGCGGGACUUGCGUCGUGGCGUGGAGAAGGGACAUGAGGAUCACCCAUGUGGAGC	56.6	64.7	–	–
GCGUAUUAGGUGUAGCUAGUCAUUCAAGAAGGGUGAAGAACAUGAGGAUCACCCAUGUUGUUUUUACAGGAUAUUGAUAUACGC	–	–	68	8.52
GGUACCAACACAGGAUAUGCUUUCCUUUGGGAAGCAGAAGGGUGAAACAUGAGGAUCACCCAUGUGGUGCCAGGGCGUGAGCCC	–	–	1360	79.5
GUCAGCUCGUGAGGAUAUACAACACUGCUUCGGCAGUGCAUUAAGAUCACAUGAGGAUCACCCAUGUAGAAGGCACGAGCUGAU	15	313	–	–
AACUAGCUAGGAUAUACAUGAGGAUCACCCAUGUAAAAAAAAAAAAAAAAAUUUUUAUGUAGAAGGAGCUAGUA	34	41.2	–	–
UAAAAGACUAGCAACUAACUCCACAUGAGGAUCACCCAUGUCUAGGAUAUGAGCAGCAAAGCUGCUUAGAAGGAGACGCUAGUC	6.48	6.1	–	–
UAAUCGUUGCAGAAGGUUAUUAUUAUAACGUGACACUUAACAUGAGGAUCACCCAUGUUUUUGAUGAAGGAUAUGCAACGGUAG	8.04	7.71	–	–
AUGGACAGCAUAGACACAUAGUAACGAGAAGGUACACAUGAGGAUCACCCAUGUACAGUCAGAAGUAAGGAUAUUGAAUGGUAG	–	–	36.4	27.4
GCCUCACAUGAGGAUCACCCAUGUCAGGAUAUAGGAGGCGAUAGAAAUCCUACCGCCGCUAGAAGGGACUGGCA	39.8	91.2	–	–
GGAAAGCGAGGAUAUACAUGAGGAUCACCCAUGUAAACAAACAAACAAACAAACAAAUGUAGAAGGCGCAAAAC	43.9	43	–	–
UUUUGGCAUGUAGGAUAUGGGUCCGAUUAGGAUUUAGAAGGACAUGAGGAUCACCCAUGUGCAUUUAAUUGGUCUUUAUUUUUU	64.1	85.6	–	–
GGAUUUGUUCCAAUUUCGGUGAGUAAGGAUAUGCAUGGCAUACAUGAGGAUCACCCAUGUUGUCGGCAGAAGGUGCCACAACGU	–	–	59.4	15.2
AGGAUGUUAGGAUAUCGGAUAUGCUGGAGGAGGUGGAUUUACGAGAAGGAACAUGAGGAUCACCCAUGUUGGAG	22.5	25.1	–	–
AAGUCUGUACGAGGAUAUCAGUUGUAUCUAGAUUCAACAUGAGGAUCACCCAUGUUGCAAUAGGGUGAGAAGGCGUGUGGGCAA	–	–	101	25.3
ACGGUGGUCACAGGAUAUCCGGCCCGCGGGCCUGGAGAAGGGUGACUCAGAACCACAUGAGGAUCACCCAUGUGCCUUGCCGUA	–	–	250	48.7
UUAAAUCAUGUAGGAUAUGCAUGGCGAAGCUACGCAGAAGGACAUGAGGAUCACCCAUGUUCUGGCGUCUGAGUACAGAUGCAA	20.3	48.8	–	–
GUAGCAUACCGAGGAUAUUCAUAUUACAUGAGGAUCACCCAUGUUAUAGGUCGAUUACGACCUUGGGAGAAGGCGGAAUGCUAC	–	–	30.9	13.2
UUUAUGGGACAGAAGGGCAUUUACAUGAGGAUCACCCAUGUUCAUCAUUGCAGGAUAUGUAUUACAUGAGGAUCACCUAUGUAC	–	–	74.9	24.4
UCACGGAGCCUAGGAUAUACAUGAGGAUCACCCAUGUAUUAACGUUAGUGCUGGACUGAUUUGCUGUAGAAGGAGGUCACCGAA	20.9	43.1	–	–
CCAUCAGCGAACGAUACGGUUGGACAUGAGGAUCACCCAUGUAGAAGGACAGGAGAAUAACGGCUGUAGGAUAUACAUUUAGUG	40.7	33.9	–	–
AAUAUGUUGCAGAAGGUUAUAUUUUUUUAGUACCUCAUUACAUGAGGAUCACCCAUGUAAAUGAUGAAGGAUAUGCAAUAUAUU	19.3	16.4	–	–
GGAUAGGACAGAGGAUAUACGUGCUAGAGAUACUAGCAAAAUUUCCUCACAUGAGGAUCACCCAUGUAGAAGGUUGUCCUAUCG	5.14	11.8	–	–
CCUCUACAUGAGGAUCACCCAUGUGAGGAUAUGUGAGGCGCGCUCGAUGAGCGCACCGAUAGAAGGCAUGUGGU	25.8	70.5	–	–
CCGCAAAUGCAGGAUAUCGUAUCGGAUACGAUACGAGAAGGGCAUACAUGAGGAUCACCCAUGUGUCCUAGCGG	16.6	35.2	–	–
UUAUACGGUGAGGAUAUCUUCACUAAAGUGUGAAGAGAAGGCGCUACAUGAGGAUCACCCAUGUCUAUGGGCAG	556	755	–	–
CGUUUCAUGUCAGGAUAUCCGCGCAGCUUUACGCACGAUAUAAGGGAGCUUGGAGAAGGGACAUGAGGAUCACCCAUGUGCCUC	8.6	12.4	–	–
AGUAGAUCAGGAUAUACGUAAAUGGUAAUUAUGUAACUUCUACAUGAGGAUCACCCAUGUAGAAGGGAUCUACA	13.6	13.4	–	–
GAUUGAGAGCAGGAUAUCAUAGAAAUGUAUGAAUGAGAAGGGCUCACAUGAGGAUCACCCAUGUGGUCCUAGAU	27.2	171	–	–

Sequence	apparent Kd [1] [nM]	apparent Kd [2] [nM]	apparent Kd [3] [nM]	apparent Kd [4] [nM]
GUUUACGCAUGAGGAUAUGCUCGCAUUUCAAGAGCAGAAGGUAUGUCUUUAGACAUGAGGAUCACCCAUGUAUUUAUCAUUGAA	–	–	166	28.4
CGUAUGUCAGGAUAUGCGUAUGCCGCUCAGGGCGAGCGGCAGCAGAAGGGACAUGAGGAUCACCCAUGUUCGGG	71.4	49.3	–	–
UUGGACGUCGUAGGAUAUGUAGGAUCUUCCUACAUGAGGAUCACCCAUGUUGACAUGGAAGAAGGACAGAAGGACGAUGUCCAU	–	–	6.88	4.77
CAGGUAGACUGAGGAUAUACAAUAAAGACCUAGUCUAUCUAGGUCAUCACAUGAGGAUCACCCAUGUAGAAGGCAGUCUGCCUG	18.5	38.2	–	–
GAGCGAGGGACAGGAUAUGCGGCGAAACUCUCCGCAGAAGGGUCGACAUGAGGAUCACCCAUGUCCUUACGCUCCAAGUAGAGG	–	–	132	397
ACGUUAAAAGGAUAUACAUGAGGAUCACCCAUGUUGUUCGAACUGGUAAACCCUCUAUGUAGAAGGUUUGGCAC	23.5	50.1	–	–
GCACUGGAUGUAGGAUAUCAGGACGAUAAGUCCUGAGAAGGACAUGAGGAUCACCCAUGUGUUAAAACCAGUGCAUAUAAUAUA	13.8	20.6	–	–
UUCAGCUCGUGAGGAUAUACAUGUGCUGGAAACAGCACUAAUUAAAUCACAUGAGGAUCACCCAUGUAGAAGGCACGAGCUGAG	16.2	25.8	–	–
CAGGAUCAAGGAUAUCAUCGACGGAACAUGAGGAUCACCCAUGUGAUUGUGCUCUCCUUGUGAGAAGGUGGCGAAU	38.5	36.7	–	–
AUGGAUAUCACAGGAUAUGCUAUGGAUACCAUAGCAGAAGGGUGAUCCAUCCUAUGUAAAUACAUGAGGAUCACCCAUGUGUCC	–	–	50	35.7
AACAUCGCAGGAUAUUCGUGCUCAGACAUGAGGAUCACCCAUGUUUGGUGGGUUGGAGAAGGAGAAGGGCGAUGGA	103	137	–	–
AGAUUUGUACAUGAGGAUCACCCAUGUUAAUAGGUGGUAGUCAGAAGGCAUUGAUAGAGUUUUAAUGAGGAUAUGAAUAUACAG	–	–	267	126
GGAUCGAAUGUGAGGAUAUGCUGGUCCUUGGAUCAGCAGAAGGCACAUGAGGAUCACCCAUGUGACUAAGAUCC	32.7	248	–	–
UUGGACGUCGUAGGAUAUGUAGGAUAUUCCUACAUGAGGAUCACCCAUGUUGAGAUGGAAGAAGGACAGAAGGACGAUGUCCAU	–	–	25.3	4.05
GGAUUAAUAGCCCACAUGAGGAUCACCCAUGUAGUAUUUUACAAGGAUAUGGUGGGACUUCGUGGCCAGAAGGUGUAAAGGAUC	–	–	451	397
UGGUACUAGGGAGGAUAUGGGAAGAUACAUGAGGAUCACCCAUGUUUAAGAAUGCCGAGAGGCAACUAGAAGGCCCUAGUGCCU	–	–	432	19.2
CUGAGUAGUCAGGAUAUGCUGUACAAAAGUACAGCAGAAGGGAUUACAUGAGGAUCACCCAUGUUUUCUUCAUG	56.1	137	–	–
UGAAUCAUGCCAUGCGCUGACAUGAGGAUCACCCAUGUGUACAAGGAUAUGUUGGUCGACGAUCGGCAGAAGGUGUAAUGGGAU	319	764	–	–
ACUACUUAGUGAGGAUAUACAUAAUUUAUAACUGUAGAAGGCACAAACCUCAAUACAUGAGGAUCACCCAUGUUUUAUAUCUAU	32.7	46.4	–	–
GUUUCACAUGAGGAUCACCCAUGUGAGGAUAUGGACUUAUUGGCAAUAGUCGAUGGGUUCAGAAGGCGCGUGAU	67.9	71.2	–	–
AUGAGAGCAGGAUAUGCAGGUGUGCCGGAAGAAAGAAGAAGACAUGAGGAUCACCCAUGUAGAAGGGCUAGCCC	19.1	15.6	–	–
UUUAUAAAUUAGAAGGCGUGAUAAAAUACAAUAGACAUGAGGAUCACCCAUGUGUACCCAUGUUAUGAGGAUAUAGUCAUAUAU	–	–	279	233
AAGAAGUCAGGAUAUGCUAAAGAAAUAAAAAGAAAGAAAGAACAUGAGGAUCACCCAUGUAGAAGGGACAAGAA	42.9	40.6	–	–
AGAUCUCAAUAAGAUCCAAUACGAACAUGAGGAUCACCCAUGUAGGAUAUGCUAGAAGUAGAGUAGCAGAAGGACAAGUACCUU	18.4	15.7	–	–
GUCAGCUCGUGAGGAUAUACAACACUGCUUCGGCAGUGUAUUAAGAUCACAUGAGGAUCACCCAUGUAGAAGGCACGAGCUAAU	15.9	267	–	–
GGGCUCGUCGUAAACGACAUGAGGAUCACCCAUGUUGGGCACAGAAGGGCCUUCAUUCGGAUCAGGCAGGAUAUGUAUCUAACA	5.09	5.32	–	–
CGAGUACAUGAGGAUCACCCAUGUUAUGAAUUGUCAGGAUAUGGAUAUUGUUGACAUGCGCCAGAAGGGACUUCUG	–	–	27.5	20.2
